{"data": "Results pooled from the literature", "target": "Beta-1 adrenergic receptor (ADRB1, Homo sapiens, UniProt P08588)", "note": "Each line is one published result; the experiments were not run side by side."}
{"SMILES": "C[C@H](C(=O)N[C@H]1COc2ccccc2[C@@H]1S(C)(=O)=O)c1ccc(F)cc1", "test": "cell-free assay", "setting": "10 µM", "endpoint": "inhibition", "value": "3%"}
{"SMILES": "O=C(Nc1cccnn1)N1CCN([C@@H]2CCOc3cc(C(F)(F)F)ccc32)CC1", "test": "cell-free assay", "setting": "20 µM", "endpoint": "inhibition", "value": "27%"}
{"SMILES": "COCc1c(-c2cc3cc(C)cc(OC)c3s2)c2c(N)ncnn2c1CN1CCNC(=O)C1", "test": "ligand displacement, radioligand", "setting": "10 µM", "endpoint": "inhibition", "value": "2%"}
{"SMILES": "Cn1cncc1[C@@](O)(COc1ccc(C#N)cc1-c1ccc(OC(F)(F)F)cc1)c1ccc(C#N)cc1", "test": "ligand displacement", "setting": "10 µM", "endpoint": "inhibition", "value": "-16.5%"}
{"SMILES": "Nc1ncc(-c2nc(N3CCOCC3)nc(N3CCOCC3)n2)c(C(F)F)n1", "test": "cell-free assay, radioligand", "setting": "10 µM", "endpoint": "remaining signal", "value": "93.2%"}
{"SMILES": "c1ccc(C(NCCNC(c2ccccc2)c2ccccc2)c2ccccc2)cc1", "test": "cell-free assay", "setting": "10 µM", "endpoint": "inhibition", "value": "31%"}
{"SMILES": "COc1ccc(S(=O)(=O)N2CCCCC2)cc1C", "test": "ligand displacement, radioligand", "setting": "10 µM", "endpoint": "inhibition", "value": "< 30%"}
{"SMILES": "CN(CCN1CCC(OC(=O)Nc2ccccc2-c2ccccc2)CC1)C(=O)c1ccc(CN2CCC(C(N)=O)CC2)cc1", "test": "ligand displacement, radioligand", "setting": "1 µM", "endpoint": "inhibition", "value": "14%"}
{"SMILES": "Cc1c(N2CCNCC2)nc2ccc(Br)cc2c1C(=O)NC[C@H](CCC(=O)O)c1ccccc1Cl", "test": "ligand displacement", "setting": "10 µM", "endpoint": "inhibition", "value": "12.6%"}
{"SMILES": "CC(C)N1CCC[C@H]1CNC(=O)c1cn(C2CCCC2)c(=O)c2c1c1ccccc1n2C", "test": "ligand displacement, radioligand", "setting": "10 µM", "endpoint": "inhibition", "value": "24%"}
{"SMILES": "Clc1ccc2c(C3CCN(CCc4c[nH]c5ccccc45)CC3)c[nH]c2c1", "test": "ligand displacement, radioligand", "setting": "10 µM", "endpoint": "inhibition", "value": "84%"}
